Assay results reported in ChEMBL document CHEMBL1140069, “In vitro antifungal activity of polyfunctionalized 2-(hetero)arylquinolines prepared through imino Diels-Alder reactions” (2008).
In brackets after ≈: the same amount, converted by molar mass.

Key:
Format in all cases: functional
Cryptococcus neoformans [1] = test: Antimicrobial activity against Cryptococcus neoformans IM 031631 isolate at 50 ug/ml after 48 hrs
How it was run: (§1)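 Percent growth inhibition in 96-well microplates. Compound stocks in DMSO (≤2%) were diluted in RPMI-1640 to final 100–6.25 µg/mL, and 100 µL inoculum was added (final 200 µL). Controls were a growth well (inoculum with matching DMSO, no compound) and a sterility well (no inoculum). Inhibition was calculated against growth and sterility wells.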

Cryptococcus neoformans [2] = test: Antimicrobial activity against Cryptococcus neoformans IM 983036 isolate at 50 ug/ml after 48 hrs
How it was run: (§2)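 Clinical Cryptococcus isolates kept on Sabouraud-dextrose agar slopes; inoculum 1–5 × 10³ CFU/mL. Quinoline DMSO stocks were diluted in RPMI-1640 to final 100–6.25 µg/mL, with DMSO ≤2%. An equal volume of inoculum was added (200 µL per well). Run in triplicate.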

Candida albicans [3] = test: Antimicrobial activity against Candida albicans C128 isolate at 12.5 ug/ml after 24 hrs
How it was run: (§3)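 Growth-inhibition microplate test. Strains are grown on Sabouraud-chloramphenicol agar for 48 h at 30 °C, and inoculum is added to RPMI-1640 containing compound at a final 100–6.25, with DMSO ≤2%. Each strain has a growth control (same DMSO, no compound) and a sterility control.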

Candida parapsilosis [4] = test: Antimicrobial activity against Candida parapsilosis C124 isolate at 12.5 ug/ml after 24 hrs; conditions: Lodderomyces parapsilosis; how it was run: as §1
Cryptococcus neoformans [5] = test: Antimicrobial activity against Cryptococcus neoformans IM 031706 isolate at 25 ug/ml after 48 hrs; how it was run: as §1
Pichia kudriavzevii [6] = test: Antimicrobial activity against Candida krusei C117 isolate at 6.25 ug/ml after 24 hrs; how it was run: as §1
Cryptococcus neoformans [7] = test: Antimicrobial activity against Cryptococcus neoformans IM 972751 isolate at 12.5 ug/ml after 48 hrs; how it was run: as §2
Candida albicans [8] = test: Antimicrobial activity against Candida albicans ATCC 10231 at 100 ug/ml after 24 hrs; conditions: ATCC 10231, 24 h; how it was run: as §3
Candida albicans [9] = test: Antimicrobial activity against Candida albicans C126 isolate at 100 ug/ml after 24 hrs; how it was run: as §3
Candida albicans [10] = test: Antifungal activity against Candida albicans ATCC 10231 after 48 hrs by broth microdilution technique; conditions: ATCC 10231, 48 h
How it was run: (§4)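 CLSI broth microdilution: M-27 A2 for yeasts and M-38 A for filamentous fungi. Medium is RPMI-1640 buffered to pH 7.0 with MOPS. Compound is diluted twofold from 250 to 0.98, final DMSO ≤2%. Inoculum is 1–5 × 10³ CFU/mL. Plates are incubated at 35 °C in a moist, dark chamber and read visually at 48 h. MIC100 is the lowest concentration giving total growth inhibition versus drug-free control.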

Cryptococcus neoformans [11] = test: Antimicrobial activity against Cryptococcus neoformans IM 961951 isolate at 6.25 ug/ml after 48 hrs; how it was run: as §2
Candida albicans [12] = test: Antimicrobial activity against Candida albicans C129 isolate at 100 ug/ml after 24 hrs; how it was run: as §3
Cryptococcus neoformans [13] = test: Antimicrobial activity against Cryptococcus neoformans IM 983040 isolate at 25 ug/ml after 48 hrs; how it was run: as §2
Candida albicans [14] = test: Antimicrobial activity against Candida albicans C126 isolate at 25 ug/ml after 24 hrs; how it was run: as §3
Candida albicans [15] = test: Antimicrobial activity against Candida albicans C126 isolate at 12.5 ug/ml after 24 hrs; how it was run: as §3
Cryptococcus neoformans [16] = test: Antimicrobial activity against Cryptococcus neoformans IM 983036 isolate at 6.25 ug/ml after 48 hrs; how it was run: as §2
Cryptococcus neoformans [17] = test: Antimicrobial activity against Cryptococcus neoformans ATCC 32264 at 100 ug/ml after 48 hrs; conditions: ATCC 32264, 48 h; how it was run: as §1
Cryptococcus neoformans [18] = test: Antimicrobial activity against Cryptococcus neoformans IM 00319 isolate at 100 ug/ml after 48 hrs; how it was run: as §1
Nakaseomyces glabratus = test: Antimicrobial activity against Candida glabrata C115 isolate at 25 ug/ml after 24 hrs; how it was run: as §1
Cryptococcus neoformans [19] = test: Antimicrobial activity against Cryptococcus neoformans IM 031706 isolate at 12.5 ug/ml after 48 hrs; how it was run: as §1
Cryptococcus neoformans [20] = test: Antimicrobial activity against Cryptococcus neoformans IM 042074 isolate at 50 ug/ml after 48 hrs; how it was run: as §1
Candida albicans [21] = test: Antimicrobial activity against Candida albicans C126 isolate at 6.25 ug/ml after 24 hrs; how it was run: as §3
Cryptococcus neoformans [22] = test: Antimicrobial activity against Cryptococcus neoformans IM 983040 isolate at 50 ug/ml after 48 hrs; how it was run: as §2
Cryptococcus neoformans [23] = test: Antimicrobial activity against Cryptococcus neoformans IM 00319 isolate at 50 ug/ml after 48 hrs; how it was run: as §1
Aspergillus flavus = test: Antifungal activity against Aspergillus flavus ATCC 9170 after 48 hrs by broth microdilution technique; conditions: ATCC 9170, 48 h; how it was run: as §4
Cryptococcus neoformans [24] = test: Antimicrobial activity against Cryptococcus neoformans IM 031706 isolate at 50 ug/ml after 48 hrs; how it was run: as §1
Cryptococcus neoformans [25] = test: Antimicrobial activity against Cryptococcus neoformans IM 961951 isolate at 25 ug/ml after 48 hrs; how it was run: as §2
Candida albicans [26] = test: Antimicrobial activity against Candida albicans C127 isolate at 6.25 ug/ml after 24 hrs; conditions: C127, 24 h; how it was run: as §3
Cryptococcus neoformans [27] = test: Antimicrobial activity against Cryptococcus neoformans IM 983036 isolate at 12.5 ug/ml after 48 hrs; how it was run: as §2
Candida parapsilosis [28] = test: Antimicrobial activity against Candida parapsilosis C124 isolate at 6.25 ug/ml after 24 hrs; conditions: Lodderomyces parapsilosis; how it was run: as §1
Cryptococcus neoformans [29] = test: Antimicrobial activity against Cryptococcus neoformans IM 031631 isolate at 100 ug/ml after 48 hrs; how it was run: as §1
Cryptococcus neoformans [30] = test: Antimicrobial activity against Cryptococcus neoformans IM 961951 isolate at 50 ug/ml after 48 hrs; how it was run: as §2
Candida albicans [31] = test: Antimicrobial activity against Candida albicans C129 isolate at 12.5 ug/ml after 24 hrs; how it was run: as §3
Candida albicans [32] = test: Antimicrobial activity against Candida albicans C126 isolate at 50 ug/ml after 24 hrs; how it was run: as §3
Cryptococcus neoformans [33] = test: Antimicrobial activity against Cryptococcus neoformans IM 052470 isolate at 6.25 ug/ml after 48 hrs; how it was run: as §1
Cryptococcus neoformans [34] = test: Antimicrobial activity against Cryptococcus neoformans IM 052470 isolate at 25 ug/ml after 48 hrs; how it was run: as §1
Candida tropicalis = test: Antimicrobial activity against Candida tropicalis C131 isolate at 50 ug/ml after 24 hrs; how it was run: as §1
Candida albicans [35] = test: Antimicrobial activity against Candida albicans C129 isolate at 6.25 ug/ml after 24 hrs; how it was run: as §3
Candida albicans [36] = test: Antimicrobial activity against Candida albicans C127 isolate at 12.5 ug/ml after 24 hrs; conditions: C127, 24 h; how it was run: as §3
Candida albicans [37] = test: Antimicrobial activity against Candida albicans C130 isolate at 100 ug/ml after 24 hrs; how it was run: as §3
Cryptococcus neoformans [38] = test: Antimicrobial activity against Cryptococcus neoformans IM 972724 isolate at 25 ug/ml after 48 hrs; how it was run: as §2
Cryptococcus neoformans [39] = test: Antimicrobial activity against Cryptococcus neoformans ATCC 32264 at 6.25 ug/ml after 48 hrs; conditions: ATCC 32264, 48 h; how it was run: as §1
Cryptococcus neoformans [40] = test: Antimicrobial activity against Cryptococcus neoformans IM 031631 isolate at 12.5 ug/ml after 48 hrs; how it was run: as §1
Pichia kudriavzevii [41] = test: Antimicrobial activity against Candida krusei C117 isolate at 100 ug/ml after 24 hrs; how it was run: as §1

Question: For `c1ccc2nc(-c3ccncc3)ccc2c1`, which inhibition at 50 µg/mL (Cryptococcus neoformans [1]) is on record?
Answer: 75%

Question: And the inhibition at 50 µg/mL (Cryptococcus neoformans [2])?
Answer: 69%

Question: What about the inhibition at 12.5 µg/mL (Candida albicans [3]) of the same molecule?
Answer: 0%

Question: And the inhibition at 12.5 µg/mL (Candida parapsilosis [4])?
Answer: 0%

Question: And the inhibition at 25 µg/mL (Cryptococcus neoformans [5])?
Answer: 57%

Question: What about the inhibition at 6.25 µg/mL (Pichia kudriavzevii [6]) of the same molecule?
Answer: 0%

Question: What about the inhibition at 12.5 µg/mL (Cryptococcus neoformans [7]) of the same molecule?
Answer: 0%

Question: What about the inhibition at 100 µg/mL (Candida albicans [8]) of the same molecule?
Answer: 100%

Question: What about the inhibition at 100 µg/mL (Candida albicans [9]) of the same molecule?
Answer: 69%

Question: What about the MIC (Candida albicans [10]) of the same molecule?
Answer: 100 µg/mL (≈ 485 µM)

Question: And the inhibition at 6.25 µg/mL (Cryptococcus neoformans [11])?
Answer: 4%

Question: What about the inhibition at 100 µg/mL (Candida albicans [12]) of the same molecule?
Answer: 85%

Question: And the inhibition at 25 µg/mL (Cryptococcus neoformans [13])?
Answer: 12%

Question: What about the inhibition at 25 µg/mL (Candida albicans [14]) of the same molecule?
Answer: 0%

Question: What about the inhibition at 12.5 µg/mL (Candida albicans [15]) of the same molecule?
Answer: 0%

Question: And the inhibition at 6.25 µg/mL (Cryptococcus neoformans [16])?
Answer: 0%

Question: What about the inhibition at 100 µg/mL (Cryptococcus neoformans [17]) of the same molecule?
Answer: 100%

Question: What about the inhibition at 100 µg/mL (Cryptococcus neoformans [18]) of the same molecule?
Answer: 92%

Question: And the inhibition at 25 µg/mL (Nakaseomyces glabratus)?
Answer: 4%

Question: And the inhibition at 12.5 µg/mL (Cryptococcus neoformans [19])?
Answer: 41%

Question: And the inhibition at 50 µg/mL (Cryptococcus neoformans [20])?
Answer: 87%

Question: And the inhibition at 6.25 µg/mL (Candida albicans [21])?
Answer: 0%

Question: And the inhibition at 50 µg/mL (Cryptococcus neoformans [22])?
Answer: 34%

Question: And the inhibition at 50 µg/mL (Cryptococcus neoformans [23])?
Answer: 80%

Question: What about the MIC (Aspergillus flavus) of the same molecule?
Answer: 50 µg/mL (≈ 242 µM)

Question: And the inhibition at 50 µg/mL (Cryptococcus neoformans [24])?
Answer: 69%

Question: What about the inhibition at 25 µg/mL (Cryptococcus neoformans [25]) of the same molecule?
Answer: 78%

Question: And the inhibition at 6.25 µg/mL (Candida albicans [26])?
Answer: 0%

Question: What about the inhibition at 12.5 µg/mL (Cryptococcus neoformans [27]) of the same molecule?
Answer: 20%

Question: And the inhibition at 6.25 µg/mL (Candida parapsilosis [28])?
Answer: 0%

Question: What about the inhibition at 100 µg/mL (Cryptococcus neoformans [29]) of the same molecule?
Answer: 100%

Question: And the inhibition at 50 µg/mL (Cryptococcus neoformans [30])?
Answer: 89%

Question: What about the inhibition at 12.5 µg/mL (Candida albicans [31]) of the same molecule?
Answer: 3%

Question: What about the inhibition at 50 µg/mL (Candida albicans [32]) of the same molecule?
Answer: 32%

Question: And the inhibition at 6.25 µg/mL (Cryptococcus neoformans [33])?
Answer: 0%

Question: What about the inhibition at 25 µg/mL (Cryptococcus neoformans [34]) of the same molecule?
Answer: 53%

Question: And the inhibition at 50 µg/mL (Candida tropicalis)?
Answer: 75%

Question: What about the inhibition at 6.25 µg/mL (Candida albicans [35]) of the same molecule?
Answer: 0%

Question: What about the inhibition at 12.5 µg/mL (Candida albicans [36]) of the same molecule?
Answer: 0%

Question: And the inhibition at 100 µg/mL (Candida albicans [37])?
Answer: 84%

Question: And the inhibition at 25 µg/mL (Cryptococcus neoformans [38])?
Answer: 8%

Question: And the inhibition at 6.25 µg/mL (Cryptococcus neoformans [39])?
Answer: 83%

Question: And the inhibition at 12.5 µg/mL (Cryptococcus neoformans [40])?
Answer: 36%

Question: What about the inhibition at 100 µg/mL (Pichia kudriavzevii [41]) of the same molecule?
Answer: 66%
